Consider 39 compounds from ChEMBL document CHEMBL1149664, “Anthranilamide inhibitors of factor Xa” (2007).

SMILES strings stand for the structures.

Experiment [1] deals with Plasma. Kind of experiment: Anticoagulant potency in human citreated plasma assessed as concentration required to double prothrombin time. The experiment is classed as functional.
Experiment [2] has as its target Coagulation factor X (Homo sapiens) (UniProt P00742). The experiment in a line: Inhibition of human factor 10a. The method, boiled down: (§1)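 Values are reported as an apparent association constant (Kassoc) between enzyme and inhibitor, in 10^6 L/mol.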
Experiment [3] deals with Prothrombin (Homo sapiens) (UniProt P00734). The experiment in a line: Inhibition of human factor 2a. An outline of the steps:
as §1

The subject of experiment [4] is Plasma. Kind of experiment: Anticoagulant potency in human citreated plasma assessed as concentration required to double activated partial thromboplastin time. In kind it is functional.

Coagulation factor X (Homo sapiens), sequence (P00742 41-179 limits assumed): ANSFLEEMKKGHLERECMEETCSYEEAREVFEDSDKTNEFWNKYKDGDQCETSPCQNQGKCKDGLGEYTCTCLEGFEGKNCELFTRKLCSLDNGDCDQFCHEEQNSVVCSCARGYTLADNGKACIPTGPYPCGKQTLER
Coagulation factor X (Homo sapiens), sequence (P00742 235-488 limits assumed): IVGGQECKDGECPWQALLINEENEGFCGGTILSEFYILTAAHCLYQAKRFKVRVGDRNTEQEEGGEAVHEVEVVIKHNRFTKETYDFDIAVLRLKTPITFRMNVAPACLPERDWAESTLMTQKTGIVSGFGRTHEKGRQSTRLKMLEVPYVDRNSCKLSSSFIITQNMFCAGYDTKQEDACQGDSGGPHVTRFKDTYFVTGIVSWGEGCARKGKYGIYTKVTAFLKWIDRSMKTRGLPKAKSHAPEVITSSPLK

Take `CC(C)(C)c1ccc(C(=O)Nc2ccccc2C(=O)Nc2ccc(Cl)cn2)c(OC2CCN(Cc3ccccc3)CC2)c1`: the values for the Activity in experiment [1] and in experiment [4] were 44.6 µM and 28.1 µM, respectively. The Kapp in experiment [2] was 488 10^6L/mol; in experiment [3], 20 10^6L/mol.
As for `NCCCOc1cc(N2CCOCC2)ccc1C(=O)Nc1ccccc1C(=O)Nc1ccc(Cl)cn1`, the Activity was 0.34 µM in experiment [1] and 0.26 µM in experiment [4]. Besides, the results for the Kapp in experiment [2] and in experiment [3] were 516 10^6L/mol and 5.8 10^6L/mol, respectively.
`NCCCOc1cc(N2CCCCC2)ccc1C(=O)Nc1ccccc1C(=O)Nc1ccc(Cl)cn1`: the results for the Activity in experiment [1] and in experiment [4] were 0.93 µM and 1 µM, respectively. For the same compound, the Kapp in experiment [2] was 323 10^6L/mol; in experiment [3] it was 17 10^6L/mol.
In the same order, the values of `NCCCOc1cc(N2CCCCCC2)ccc1C(=O)Nc1ccccc1C(=O)Nc1ccc(Cl)cn1` are 2.7 µM, 3.1 µM, 130 10^6L/mol and 25 10^6L/mol.
For `CC(C)(C)c1ccc(C(=O)Nc2ccccc2C(=O)Nc2ccc(Cl)cn2)c(OC2CCN(Cc3ccsc3)CC2)c1`, the Activity worked out at 20 µM in experiment [1] and 14.8 µM in experiment [4]. In addition, the Kapp is 450 10^6L/mol in experiment [2] and 23 10^6L/mol in experiment [3].
The like results for `NCCCOc1cc(N2CCCC2)ccc1C(=O)Nc1ccccc1C(=O)Nc1ccc(Cl)cn1` were, in that order, 0.41 µM, 0.41 µM, 3010 10^6L/mol and 40 10^6L/mol.
Regarding `CC(C)(C)c1ccc(C(=O)Nc2ccccc2C(=O)Nc2ccc(Cl)cn2)c(OC2CCN(C(=O)Nc3ccccc3F)CC2)c1`, the Activity was 30.2 µM in experiment [1] and 21.5 µM in experiment [4]. For the same compound, the Kapp in experiment [2] is 307 10^6L/mol; in experiment [3] it was 27 10^6L/mol.
As for `CC(C)(C)c1ccc(C(=O)Nc2ccccc2C(=O)Nc2ccc(Cl)cn2)c(OC2CCN(C(=O)Cn3cnnn3)CC2)c1`, the Activity was 10 µM in experiment [1] and 8 µM in experiment [4]. The Kapp in experiment [2] is 448 10^6L/mol; in experiment [3] it was 134 10^6L/mol.
`CC(C)(C)c1ccc(C(=O)Nc2ccccc2C(=O)Nc2ccc(Cl)cn2)c(OC2CCNCC2)c1`: the Activity in experiment [1] came out at 0.88 µM; in experiment [4] it was 0.85 µM. Besides, the Kapp in experiment [2] was 1110 10^6L/mol; in experiment [3], 114 10^6L/mol.
In the same order, the values of `COCCN1CCC(Oc2cc(C(C)(C)C)ccc2C(=O)Nc2ccccc2C(=O)Nc2ccc(Cl)cn2)CC1` are 2.1 µM, 2.1 µM, 3080 10^6L/mol and 24 10^6L/mol.
Consider `CC(C)(C)OC(=O)N1CCC(Oc2cc(C(C)(C)C)ccc2C(=O)Nc2ccccc2C(=O)Nc2ccc(Cl)cn2)CC1`, for which the Activity in experiment [1] worked out at 64 µM; in experiment [4], 55 µM. Also, the Kapp in experiment [2] is 69 10^6L/mol; in experiment [3] it was 6 10^6L/mol.
Regarding `CC(C)(CNC(=O)OC(C)(C)C)COc1cc(C(C)(C)C)ccc1C(=O)Nc1ccccc1C(=O)Nc1ccc(Cl)cn1`, the Activity in experiment [1] and in experiment [4] was over 70 µM each time. The Kapp in experiment [2] was 2.9 10^6L/mol; in experiment [3] it was 0.14 10^6L/mol.
`CC(C)(C)OC(=O)N1CCCCC1COc1cc(C(C)(C)C)ccc1C(=O)Nc1ccccc1C(=O)Nc1ccc(Cl)cn1` (stereo not drawn): the Activity in experiment [1] and in experiment [4] was over 70 µM in each case. The Kapp was 3.1 10^6L/mol in experiment [2] and 3.9 10^6L/mol in experiment [3].
Regarding `CC(C)(C)c1ccc(C(=O)Nc2ccccc2C(=O)Nc2ccc(Cl)cn2)c(O)c1`, the Activity in experiment [1] and in experiment [4] was over 100 µM in each case. For the same compound, the Kapp in experiment [2] is 23 10^6L/mol; in experiment [3] it was 0.02 10^6L/mol.
Turning to `COc1ccc(NC(=O)c2ccccc2NC(=O)c2ccc(OC)cc2)cc1`, the Kapp in experiment [2] is 1 10^6L/mol.
For `CC(C)(C)c1ccc(C(=O)Nc2ccccc2C(=O)Nc2ccc(Cl)cn2)c(OC2CCN(Cc3ncc[nH]3)CC2)c1`, the Activity was 2.6 µM in experiment [1] and 1.8 µM in experiment [4]. The Kapp in experiment [2] was 2160 10^6L/mol; in experiment [3], 54 10^6L/mol.
As for `CN(C)CCCNC(=S)N1CCC(Oc2cc(C(C)(C)C)ccc2C(=O)Nc2ccccc2C(=O)Nc2ccc(Cl)cn2)CC1`, the Activity in experiment [1] and in experiment [4] was 2.9 µM in each case. Further, the Kapp in experiment [2] is 170 10^6L/mol; in experiment [3], 145 10^6L/mol.
Consider `CN1CCC(Oc2cc(C(C)(C)C)ccc2C(=O)Nc2ccccc2C(=O)Nc2ccc(Cl)cn2)CC1`, for which the Activity in experiment [1] turned out to be 1.1 µM; in experiment [4] it was 0.93 µM. In addition, the values for the Kapp in experiment [2] and in experiment [3] were 1630 10^6L/mol and 61 10^6L/mol, respectively.
For the compound `CC(C)(C)c1ccc(C(=O)Nc2ccccc2C(=O)Nc2ccc(Cl)cn2)c(OC2CCN(CC3CC3)CC2)c1`, the values for the Activity in experiment [1] and in experiment [4] were 2.5 µM and 2.4 µM, respectively. Further, the figures for the Kapp in experiment [2] and in experiment [3] were 1370 10^6L/mol and 37 10^6L/mol, respectively.
For `COc1ccc(C(=O)Nc2ccccc2C(=O)Nc2ccc(C(C)(C)C)cc2)cc1`, the Kapp in experiment [2] was 0.03 10^6L/mol.
`Cn1nccc1C(=O)N1CCC(Oc2cc(C(C)(C)C)ccc2C(=O)Nc2ccccc2C(=O)Nc2ccc(Cl)cn2)CC1`: the results for the Activity in experiment [1] and in experiment [4] were 7.6 µM and 5.7 µM, respectively. The Kapp in experiment [2] is 513 10^6L/mol; in experiment [3] it was 21 10^6L/mol.
Take `CC(C)(C)c1ccc(C(=O)Nc2ccccc2C(=O)Nc2ccc(Cl)cn2)c(OCCCN)c1`: the figures for the Activity in experiment [1] and in experiment [4] were 0.79 µM and 0.85 µM, respectively. Further, the values for the Kapp in experiment [2] and in experiment [3] were 1440 10^6L/mol and 152 10^6L/mol, respectively.
Turning to `CC(C)(C)c1ccc(C(=O)Nc2ccccc2C(=O)Nc2ccc(Cl)cn2)c(OC2CCN(Cc3ccccc3C(=O)O)CC2)c1`, the Activity in experiment [1] is 1 µM; in experiment [4] it was 0.57 µM. Further, the figures for the Kapp in experiment [2] and in experiment [3] were 1160 10^6L/mol and 72 10^6L/mol, respectively.
As for `CC(C)N1CCC(Oc2cc(C(C)(C)C)ccc2C(=O)Nc2ccccc2C(=O)Nc2ccc(Cl)cn2)CC1`, the Activity in experiment [1] is 1.8 µM; in experiment [4] it was 1.2 µM. Also, the figures for the Kapp in experiment [2] and in experiment [3] were 3440 10^6L/mol and 25 10^6L/mol, respectively.
Take `CC(C)(C)OC(=O)NCCCOc1cc(C(C)(C)C)ccc1C(=O)Nc1ccccc1C(=O)Nc1ccc(Cl)cn1`: the Activity in experiment [1] and in experiment [4] was over 70 µM each time. The Kapp in experiment [2] was 54 10^6L/mol; in experiment [3], 0.2 10^6L/mol.
In the case of `CC(C)(C)c1ccc(C(=O)Nc2ccccc2C(=O)Nc2ccc(Cl)cc2)cc1`, the Kapp in experiment [2] was 0.5 10^6L/mol.
Turning to `CN1CCCN(c2ccc(C(=O)Nc3ccccc3C(=O)Nc3ccc(Cl)cn3)c(OCCCN)c2)CC1`, the Kapp is 8970 10^6L/mol in experiment [2] and 24 10^6L/mol in experiment [3]. Further, the Activity in experiment [4] was found to be 0.1 µM.
On to `CCCN1CCC(Oc2cc(C(C)(C)C)ccc2C(=O)Nc2ccccc2C(=O)Nc2ccc(Cl)cn2)CC1`, for which the values for the Activity in experiment [1] and in experiment [4] were 3.3 µM and 3.1 µM, respectively. Besides, the Kapp is 1940 10^6L/mol in experiment [2] and 30 10^6L/mol in experiment [3].
Consider `CC(C)(C)c1ccc(C(=O)Nc2ccccc2C(=O)Nc2ccc(Cl)cn2)c(OC2CCN(C(=S)NCc3cccnc3)CC2)c1`, for which the results for the Activity in experiment [1] and in experiment [4] were 21.8 µM and 13.4 µM, respectively. The Kapp is 733 10^6L/mol in experiment [2] and 34 10^6L/mol in experiment [3].
Turning to `CC(C)(C)c1ccc(C(=O)Nc2ccccc2C(=O)Nc2ccc(Cl)cn2)c(OC2CCN(C(=O)CCC(=O)O)CC2)c1`, the values for the Activity in experiment [1] and in experiment [4] were 5.3 µM and 6.1 µM, respectively. Also, the Kapp was 714 10^6L/mol in experiment [2] and 4 10^6L/mol in experiment [3].
The like results for `CC(C)(CN)COc1cc(C(C)(C)C)ccc1C(=O)Nc1ccccc1C(=O)Nc1ccc(Cl)cn1` were, in that order, 1.6 µM, 2 µM, 76 10^6L/mol and 1100 10^6L/mol.
In the case of `NCCCOc1cc(N2CC[C@@H](N)C2)ccc1C(=O)Nc1ccccc1C(=O)Nc1ccc(Cl)cn1`, the Activity worked out at 0.45 µM in experiment [1] and 0.4 µM in experiment [4]. Besides, the values for the Kapp in experiment [2] and in experiment [3] were 874 10^6L/mol and 7.3 10^6L/mol, respectively.
`CN(C)CC(=O)N1CCC(Oc2cc(C(C)(C)C)ccc2C(=O)Nc2ccccc2C(=O)Nc2ccc(Cl)cn2)CC1`: the Kapp was 176 10^6L/mol in experiment [2] and 60 10^6L/mol in experiment [3].
Consider `NCCCOc1cc(N2CCSCC2)ccc1C(=O)Nc1ccccc1C(=O)Nc1ccc(Cl)cn1`, for which the Activity is 0.61 µM in experiment [1] and 0.69 µM in experiment [4]. Further, the Kapp in experiment [2] is 709 10^6L/mol; in experiment [3], 17 10^6L/mol.
Regarding `COc1ccc(NC(=O)c2ccccc2NC(=O)c2ccc(C(C)(C)C)cc2)cc1`, the Kapp in experiment [2] is 5 10^6L/mol.
Take `CN1CCN(c2ccc(C(=O)Nc3ccccc3C(=O)Nc3ccc(Cl)cn3)c(OCCCN)c2)CC1`: the values for the Kapp in experiment [2] and in experiment [3] were 82 10^6L/mol and 2 10^6L/mol, respectively.
Regarding `COc1ccc(NC(=O)c2ccccc2NC(=O)c2ccc(C(C)C)cc2)cc1`, the Kapp in experiment [2] was 7 10^6L/mol.
Regarding `CC(C)(C)c1ccc(C(=O)Nc2ccccc2C(=O)Nc2ccc(Cl)cn2)cc1`, the Kapp in experiment [2] is 42 10^6L/mol.
`CC(C)(C)c1ccc(C(=O)Nc2ccccc2C(=O)Nc2ccc(Cl)cn2)c(OCC2CCCCN2)c1` (stereo not drawn): the Activity in experiment [1] and in experiment [4] was 1.4 µM in each case. The Kapp in experiment [2] is 219 10^6L/mol; in experiment [3], 67 10^6L/mol.
